Data: ChEMBL document CHEMBL3112585, “Inhibition of reverse transcriptase and Taq DNA polymerase by compounds possessing the coumarin framework” (Bioorg Med Chem Lett, 2014)
Calls of active or inactive are those of the source. The calls are words filed in the database; no cut-off is given here.

Tests used:
[1] = Inhibition of MMLV reverse transcriptase using desoxynucleotide triphosphate as substrate after 10 mins by RT-PCR analysis; parameters: species or system Moloney murine leukemia virus
Method in brief: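 Reverse transcription mix: 1 µg RNA in commercial buffer, 2.0 U MMLV-RT, 20 µM random primers, 1.0 mM each dNTP; compounds (DMSO) added at varying concentrations during RT step. Heated 70 °C 10 min, then incubated 1 h at […]. Products on ethidium bromide-stained agarose gel, band intensities quantified by scanning; IC50 = concentration giving 50% inhibition.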

[2] = biological target: DNA polymerase I, thermostable (Thermus aquaticus) (UniProt P19821); assay: (§1) Inhibition of Thermus aquaticus taq DNA polymerase by PCR analysis
Method in brief: (§2)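 PCR with 2.5 U Taq polymerase in 40 mM Tris-acetate pH 8.3, 15 mM MgCl2, […], 2.5 mM each dNTP; compounds in DMSO at varying concentrations. 35 cycles: 95 °C 1 min, anneal 56 °C, extend 72 °C 90 s. Ethidium bromide-stained gel band intensities scanned; IC50 = concentration inhibiting activity 50%.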

[3] = biological target: DNA polymerase I, thermostable (Thermus aquaticus, UniProt P19821); assay: as §1; method in brief: as §2
Sequence of DNA polymerase I, thermostable (P19821 whole entry): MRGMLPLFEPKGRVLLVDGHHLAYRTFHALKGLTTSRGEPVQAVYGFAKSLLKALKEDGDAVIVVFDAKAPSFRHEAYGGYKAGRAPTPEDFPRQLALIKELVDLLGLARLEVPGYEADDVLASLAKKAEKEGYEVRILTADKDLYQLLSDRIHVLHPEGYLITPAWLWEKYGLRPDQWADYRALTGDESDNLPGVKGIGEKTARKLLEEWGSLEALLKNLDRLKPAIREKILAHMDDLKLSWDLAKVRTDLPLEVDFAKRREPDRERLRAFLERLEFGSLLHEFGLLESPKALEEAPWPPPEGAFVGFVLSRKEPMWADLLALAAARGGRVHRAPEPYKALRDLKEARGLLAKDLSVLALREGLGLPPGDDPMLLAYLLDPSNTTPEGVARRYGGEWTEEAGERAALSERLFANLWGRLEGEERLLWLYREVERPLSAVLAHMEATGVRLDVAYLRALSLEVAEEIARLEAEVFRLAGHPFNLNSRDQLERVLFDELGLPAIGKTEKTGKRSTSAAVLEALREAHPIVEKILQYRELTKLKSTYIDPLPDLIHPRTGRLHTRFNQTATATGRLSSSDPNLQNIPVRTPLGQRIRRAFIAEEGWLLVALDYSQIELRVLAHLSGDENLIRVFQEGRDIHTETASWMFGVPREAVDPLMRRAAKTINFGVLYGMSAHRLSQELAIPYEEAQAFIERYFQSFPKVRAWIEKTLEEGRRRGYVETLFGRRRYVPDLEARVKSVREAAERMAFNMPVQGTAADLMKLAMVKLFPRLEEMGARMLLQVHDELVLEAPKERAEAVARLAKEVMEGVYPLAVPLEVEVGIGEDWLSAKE

Sequence of DNA polymerase I, thermostable (Thermus aquaticus) (P19821 whole entry): as above

Row | SMILES | IC50 [1] [µM] | inhibition [2] | IC50 [3] [µM]
1 | O=c1ccc2ccccc2o1 [COUMARIN] | 38.6 | inactive | –
2 | COc1cc2c(c3oc(=O)ccc13)OCO2 | – | inactive | –
3 | C=CCc1c(O)c2ccccc2oc1=O | 51 | inactive | –
4 | CC(C)(O)C(O)COc1c2c(cc3oc(=O)ccc13)OCO2 (stereo unspecified) | – | inactive | –
5 | C/C(C=O)=C\COc1c2c(cc3oc(=O)ccc13)OCO2 | – | inactive | –
6 | CC(C)(O)C(=O)COc1c2c(cc3oc(=O)ccc13)OCO2 | – | inactive | –

Other lines, results leading:

Row | IC50 [1] [µM] | inhibition [2] | IC50 [3] [µM] | SMILES
7 | – | – | 48.1 | C/C(=C\COc1c2c(cc3oc(=O)ccc13)OCO2)CO
8 | – | inactive | – | CC(C)=CCOc1c2c(cc3oc(=O)ccc13)OCO2
9 | – | – | 57.9 | CC(C)(O)C(Br)COc1c2c(cc3oc(=O)ccc13)OCO2 (stereo unspecified)
